Data as given in ChEMBL document CHEMBL4680220, “Synthesis and biological evaluation of acridine-based histone deacetylase inhibitors as multitarget agents against Alzheimer's disease” (Eur J Med Chem, 2020).

Experiments:
[1] = system: Hippocampal neurone; assay: Induction of neurite outgrowth in Sprague-Dawley rat primary hippocampal neurons assessed as increase in number of axonal and dendritic neurite incubated for 3 days by DAPI staining based immunofluorescence microscopic analysis; assay type: functional; conditions: time 3.0 day
Method in brief: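 Primary hippocampal neurons from embryonic Sprague-Dawley rats, plated on poly-D-lysine and kept in B27-neurobasal medium. Treated with DMSO or compound from DIV3 for three days, fixed at DIV6 in 4% paraformaldehyde. Axons stained with anti-tau, dendrites with anti-MAP2, nuclei with DAPI; fluorescence microscopy. At least 20 neurons traced for number and length of primary, secondary and tertiary neurites.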

[2] = Intrinsic clearance in human liver microsomes at 1 uM preincubated for 3 mins followed by NADPH addition and measured up to 60 mins by LC-MS/MS analysis; assay type: ADME, Microsome; conditions: 1 h, time <=63 min
Method in brief: (§1)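 Mixed-gender human liver microsomes with test article at 1 µM final. Testosterone (5 µM) run separately as control. Mixture without cofactor equilibrated 3 min at 37 °C in a shaking water bath, then started with cofactor. Aliquots taken at 0, 10, 20, 30 and 60 min. CLint = k/P, where k is the elimination rate constant and P is the incubation protein concentration.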

[3] = target: T1, Amyloid-beta precursor protein (Homo sapiens, UniProt P05067); assay: Disaggregation of self-induced amyloid beta (1 to 42) (unknown origin) preformed fibrils at 10 uM measured after 24 hrs by thioflavin-T fluorescence assay relative to control
T1 sequence (P05067 whole entry): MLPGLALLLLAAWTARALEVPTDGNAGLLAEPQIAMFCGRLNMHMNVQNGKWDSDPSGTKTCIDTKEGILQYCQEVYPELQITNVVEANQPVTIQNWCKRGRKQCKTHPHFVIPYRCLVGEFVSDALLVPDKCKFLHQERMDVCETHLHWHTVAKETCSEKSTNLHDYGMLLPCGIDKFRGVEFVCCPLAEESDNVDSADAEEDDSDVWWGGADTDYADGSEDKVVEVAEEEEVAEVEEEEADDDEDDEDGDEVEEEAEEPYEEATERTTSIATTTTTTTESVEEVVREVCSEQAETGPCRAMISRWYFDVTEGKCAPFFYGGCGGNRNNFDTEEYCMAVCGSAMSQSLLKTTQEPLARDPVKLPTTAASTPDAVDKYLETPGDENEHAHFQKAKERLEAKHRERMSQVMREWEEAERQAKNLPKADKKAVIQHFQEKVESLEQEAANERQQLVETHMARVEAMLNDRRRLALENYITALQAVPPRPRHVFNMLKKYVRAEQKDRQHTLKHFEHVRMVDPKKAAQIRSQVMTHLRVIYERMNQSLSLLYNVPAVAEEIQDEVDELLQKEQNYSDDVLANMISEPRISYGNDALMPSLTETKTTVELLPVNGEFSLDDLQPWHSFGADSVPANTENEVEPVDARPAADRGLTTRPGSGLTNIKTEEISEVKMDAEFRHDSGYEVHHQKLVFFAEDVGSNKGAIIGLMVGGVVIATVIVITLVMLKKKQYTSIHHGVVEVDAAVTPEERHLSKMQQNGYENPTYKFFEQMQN
Method in brief: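 Aβ1-42 (10 µM) with 10 µM ThT and 1 mM EDTA in 50 mM phosphate buffer (150 mM NaCl, pH 7.4) pre-aggregated 24 h at 37 °C, 700 rpm; fluorescence read (ex 440/em 486 nm). Compound then added and incubated a further 24 h at 37 °C before re-reading. Disaggregation = (first − second reading)/first reading. Triplicate.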

[4] = target: T1, Amyloid-beta precursor protein; assay: Inhibition of amyloid beta (1 to 42) (unknown origin) self aggregation after 24 hrs by thioflavin-T fluorescence method
Method in brief: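 ThT aggregation assay. Compound at varying concentrations combined with 10 µM Aβ1-42 (1 mM DMSO stock), 10 µM ThT, 1 mM EDTA in 50 mM phosphate buffer (150 mM NaCl, pH 7.4). Incubated 24 h at 37 °C with shaking at 700 rpm; fluorescence ex 440/em 486 nm. 0.1% DMSO wells = 100% aggregation; compound wells without Aβ = background. IC50 from triplicates.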

[5] = target: Histone deacetylase 5 (Homo sapiens, UniProt Q9UQL6); assay: Inhibition of recombinant human C-terminal His-tagged HDAC5 (656 to 1122 residues) expressed in baculovirus infected Sf9 insect cells using fluorogenic HDAC 2A substrate preincubated for 5 mins followed by substrate addition and measured after 30 mins by fluorescence assay
Histone deacetylase 5, sequence (Q9UQL6 whole entry, the tested form may be a part): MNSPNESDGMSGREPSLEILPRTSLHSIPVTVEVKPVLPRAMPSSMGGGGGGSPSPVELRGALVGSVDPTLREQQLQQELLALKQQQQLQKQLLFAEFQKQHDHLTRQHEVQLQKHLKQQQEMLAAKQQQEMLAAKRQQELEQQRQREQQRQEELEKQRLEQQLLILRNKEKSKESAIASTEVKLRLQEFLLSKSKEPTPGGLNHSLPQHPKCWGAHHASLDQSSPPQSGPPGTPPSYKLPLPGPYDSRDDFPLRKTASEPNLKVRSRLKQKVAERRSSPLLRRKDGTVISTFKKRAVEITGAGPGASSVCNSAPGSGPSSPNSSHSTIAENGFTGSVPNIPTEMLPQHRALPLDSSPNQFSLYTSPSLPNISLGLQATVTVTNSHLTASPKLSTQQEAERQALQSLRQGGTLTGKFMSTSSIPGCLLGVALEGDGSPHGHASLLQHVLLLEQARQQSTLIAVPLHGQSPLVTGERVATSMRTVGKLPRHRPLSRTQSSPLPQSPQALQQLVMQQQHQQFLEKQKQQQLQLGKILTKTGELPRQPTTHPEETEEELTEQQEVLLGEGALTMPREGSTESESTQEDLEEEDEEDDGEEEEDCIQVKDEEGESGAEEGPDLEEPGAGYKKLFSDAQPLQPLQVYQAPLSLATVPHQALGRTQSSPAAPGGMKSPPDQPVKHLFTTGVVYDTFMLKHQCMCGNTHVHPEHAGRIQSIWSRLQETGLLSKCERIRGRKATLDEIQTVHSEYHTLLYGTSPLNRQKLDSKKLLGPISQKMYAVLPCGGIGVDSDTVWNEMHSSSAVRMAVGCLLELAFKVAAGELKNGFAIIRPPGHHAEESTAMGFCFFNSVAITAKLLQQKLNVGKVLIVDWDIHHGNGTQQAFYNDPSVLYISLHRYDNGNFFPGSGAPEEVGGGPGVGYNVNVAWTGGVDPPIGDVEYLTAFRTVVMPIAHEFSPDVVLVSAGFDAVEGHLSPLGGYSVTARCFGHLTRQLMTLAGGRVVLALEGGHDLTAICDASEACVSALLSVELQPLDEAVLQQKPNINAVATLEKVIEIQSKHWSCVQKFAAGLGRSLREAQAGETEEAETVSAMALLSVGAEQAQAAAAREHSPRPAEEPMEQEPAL

[6] = target: Histone deacetylase 3/Nuclear receptor corepressor 2 (HDAC3/NCoR2) (Homo sapiens, UniProt O15379); assay: Inhibition of human recombinant C-terminal His-tagged HDAC3 (1 to 428 residues)/N-terminal GST-tagged NCOR2 (395 to 489 residus) expressed in baculovirus infected Sf9 insect cells using fluor de lys SIRT1 as substrate preincubated for 5 mins followed by substrate addition and measured after 30 mins by fluorescence assay
[7] = target: Histone deacetylase 2 (Homo sapiens, UniProt Q92769); assay: biochemical; assay type: cell-based, Sf9
Histone deacetylase 2, sequence (Q92769 whole entry): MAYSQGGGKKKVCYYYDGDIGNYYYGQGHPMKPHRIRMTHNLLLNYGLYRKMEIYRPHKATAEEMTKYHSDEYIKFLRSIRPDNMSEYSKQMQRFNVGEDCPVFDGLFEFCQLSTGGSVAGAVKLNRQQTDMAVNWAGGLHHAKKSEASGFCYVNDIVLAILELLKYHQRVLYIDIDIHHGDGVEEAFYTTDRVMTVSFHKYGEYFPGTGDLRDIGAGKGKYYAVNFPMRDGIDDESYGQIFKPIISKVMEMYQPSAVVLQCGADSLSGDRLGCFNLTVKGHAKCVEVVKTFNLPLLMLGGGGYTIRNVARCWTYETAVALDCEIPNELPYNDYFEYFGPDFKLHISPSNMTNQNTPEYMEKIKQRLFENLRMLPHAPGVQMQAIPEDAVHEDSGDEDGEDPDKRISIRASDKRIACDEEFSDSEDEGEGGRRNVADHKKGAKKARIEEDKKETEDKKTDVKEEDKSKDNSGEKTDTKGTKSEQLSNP

[8] = target: T2, Protein deacetylase HDAC6 (Homo sapiens, UniProt Q9UBN7); assay: Inhibition of HDAC6 in […] cells assessed as increase in alpha-tubulin acetylation measured after 24 hrs by Western blot analysis; assay type: cell-based, Mus musculus
T2 sequence (Q9UBN7 whole entry): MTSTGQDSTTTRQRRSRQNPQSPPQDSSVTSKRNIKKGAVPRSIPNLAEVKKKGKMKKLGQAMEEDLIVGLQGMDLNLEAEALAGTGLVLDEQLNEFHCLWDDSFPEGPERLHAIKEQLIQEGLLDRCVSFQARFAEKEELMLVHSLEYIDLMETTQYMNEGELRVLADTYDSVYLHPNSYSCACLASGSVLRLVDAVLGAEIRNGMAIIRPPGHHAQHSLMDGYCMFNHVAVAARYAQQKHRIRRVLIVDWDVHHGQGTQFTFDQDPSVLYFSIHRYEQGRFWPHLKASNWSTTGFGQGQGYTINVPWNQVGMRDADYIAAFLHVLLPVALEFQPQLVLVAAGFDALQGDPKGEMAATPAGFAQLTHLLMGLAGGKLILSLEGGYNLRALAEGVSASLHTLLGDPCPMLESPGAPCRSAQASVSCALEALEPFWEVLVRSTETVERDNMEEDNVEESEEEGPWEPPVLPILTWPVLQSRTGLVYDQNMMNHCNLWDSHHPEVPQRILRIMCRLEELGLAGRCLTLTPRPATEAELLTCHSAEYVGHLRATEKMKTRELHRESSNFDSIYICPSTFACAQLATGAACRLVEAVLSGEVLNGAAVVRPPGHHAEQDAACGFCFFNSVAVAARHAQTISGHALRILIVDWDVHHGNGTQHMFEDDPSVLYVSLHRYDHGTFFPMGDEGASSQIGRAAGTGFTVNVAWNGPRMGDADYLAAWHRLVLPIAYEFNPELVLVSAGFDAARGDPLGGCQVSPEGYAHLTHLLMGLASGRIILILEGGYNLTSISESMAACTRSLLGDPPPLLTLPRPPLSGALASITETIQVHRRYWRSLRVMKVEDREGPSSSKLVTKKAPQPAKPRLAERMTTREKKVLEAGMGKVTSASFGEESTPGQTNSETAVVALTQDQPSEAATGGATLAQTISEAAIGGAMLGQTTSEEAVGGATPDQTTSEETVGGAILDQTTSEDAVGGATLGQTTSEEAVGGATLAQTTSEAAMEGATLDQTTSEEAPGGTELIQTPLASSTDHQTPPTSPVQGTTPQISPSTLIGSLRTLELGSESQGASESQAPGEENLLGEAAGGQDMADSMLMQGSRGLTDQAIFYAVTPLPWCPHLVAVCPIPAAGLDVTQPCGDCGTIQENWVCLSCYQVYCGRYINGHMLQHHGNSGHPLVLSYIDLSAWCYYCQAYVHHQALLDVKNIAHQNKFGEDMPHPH

[9] = Elimination rate constant in human liver microsomes at 1 uM preincubated for 3 mins followed by NADPH addition and measured up to 60 mins by LC-MS/MS analysis; assay type: ADME, Microsome; conditions: time <=63 min; method in brief: as §1
[10] = target: Acetylcholinesterase (Homo sapiens, UniProt P22303); assay: Inhibition of recombinant human C-terminal 6His-tagged AChE (Glu32 to Leu614 residues) expressed in CHO cells using acetylthiocholine iodide as substrate preincubated for 5 mins measured after 15 mins by DTNB reagent based assay
Acetylcholinesterase, sequence (P22303 whole entry): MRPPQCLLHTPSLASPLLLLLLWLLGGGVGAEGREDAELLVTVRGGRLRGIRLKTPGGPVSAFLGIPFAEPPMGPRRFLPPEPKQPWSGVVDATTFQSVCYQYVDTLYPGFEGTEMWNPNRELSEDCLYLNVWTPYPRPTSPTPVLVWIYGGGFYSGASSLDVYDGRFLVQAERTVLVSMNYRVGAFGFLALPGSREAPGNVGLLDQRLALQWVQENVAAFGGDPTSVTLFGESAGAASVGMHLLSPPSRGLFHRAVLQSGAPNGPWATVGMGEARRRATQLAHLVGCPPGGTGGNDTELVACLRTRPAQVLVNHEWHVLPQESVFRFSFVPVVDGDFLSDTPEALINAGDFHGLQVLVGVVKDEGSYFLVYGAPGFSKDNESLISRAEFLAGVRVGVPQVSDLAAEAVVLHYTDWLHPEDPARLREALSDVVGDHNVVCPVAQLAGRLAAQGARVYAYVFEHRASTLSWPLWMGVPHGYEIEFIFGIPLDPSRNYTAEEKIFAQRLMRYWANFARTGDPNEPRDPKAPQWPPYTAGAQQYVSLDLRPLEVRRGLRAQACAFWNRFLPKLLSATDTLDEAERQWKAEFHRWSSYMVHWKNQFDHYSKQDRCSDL
Method in brief: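 Enzyme, compounds, acetylthiocholine iodide and DTNB diluted in 100 mM phosphate buffer pH 7.4. AChE was preincubated with the compound at varying concentrations for 5 min at 37 °C. The reaction was started with 1 mM ATCI solution and run 15 min at 37 °C. 2 mM DTNB solution was then added for 5 min. Absorbance read at 412 nm. IC50 set 0.1% DMSO wells as 100% and no-enzyme wells as 0%. Run in triplicate.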

[11] = target: Histone deacetylase 9 (Homo sapiens, UniProt Q9UKV0); assay: Inhibition of recombinant human C-terminal His-tagged HDAC9 (604 to 1066 residues) expressed in baculovirus infected Sf9 cells using fluorogenic HDAC 2A substrate preincubated for 5 mins followed by substrate addition and measured after 30 mins by fluorescence assay
Histone deacetylase 9, sequence (Q9UKV0 whole entry, the tested form may be a part): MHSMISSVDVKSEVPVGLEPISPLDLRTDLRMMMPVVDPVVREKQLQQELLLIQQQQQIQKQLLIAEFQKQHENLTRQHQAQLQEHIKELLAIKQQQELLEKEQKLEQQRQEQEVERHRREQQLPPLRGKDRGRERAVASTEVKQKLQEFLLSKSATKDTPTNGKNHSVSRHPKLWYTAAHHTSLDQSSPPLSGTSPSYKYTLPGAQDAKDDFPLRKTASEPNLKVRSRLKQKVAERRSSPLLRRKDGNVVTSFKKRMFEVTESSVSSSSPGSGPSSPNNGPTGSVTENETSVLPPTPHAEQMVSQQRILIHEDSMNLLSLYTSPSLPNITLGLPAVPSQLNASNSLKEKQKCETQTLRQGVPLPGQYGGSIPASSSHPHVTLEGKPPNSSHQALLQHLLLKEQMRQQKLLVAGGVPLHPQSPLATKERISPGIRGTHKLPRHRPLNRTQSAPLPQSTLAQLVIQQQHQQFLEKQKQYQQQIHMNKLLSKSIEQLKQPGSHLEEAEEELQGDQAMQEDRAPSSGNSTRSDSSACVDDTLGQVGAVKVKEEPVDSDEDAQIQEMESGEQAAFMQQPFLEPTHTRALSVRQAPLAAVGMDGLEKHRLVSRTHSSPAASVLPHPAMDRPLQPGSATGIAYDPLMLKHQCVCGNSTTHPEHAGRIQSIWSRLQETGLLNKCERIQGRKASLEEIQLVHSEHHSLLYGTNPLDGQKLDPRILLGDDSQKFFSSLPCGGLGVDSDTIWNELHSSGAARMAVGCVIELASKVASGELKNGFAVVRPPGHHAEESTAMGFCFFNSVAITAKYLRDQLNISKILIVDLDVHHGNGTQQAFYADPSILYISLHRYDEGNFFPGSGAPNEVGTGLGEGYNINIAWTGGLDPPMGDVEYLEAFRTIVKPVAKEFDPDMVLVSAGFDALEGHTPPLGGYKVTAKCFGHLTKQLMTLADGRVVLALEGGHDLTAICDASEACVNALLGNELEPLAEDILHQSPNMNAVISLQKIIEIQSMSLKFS

| SMILES | Activity [1] | CLint [2] [mL/min/mg] | inhibition [3] [%] | IC50 [4] [nM] | IC50 [5] [µM] | IC50 [6] [nM] | IC50 [7] [nM] | EC50 [8] [µM] | k el at 1 h, 1 µM [9] [s⁻¹] | IC50 [10] [nM] | IC50 [11] [µM] |
| --- | --- | --- | --- | --- | --- | --- | --- | --- | --- | --- | --- |
| O=C(NO)c1ccc(Nc2c3ccccc3nc3ccc(Br)cc23)cc1 | Dose-dependent effect | 0.0366 | 70 | 1100 | 7.19 | 330 | 480 | 8 | 0.000305 | 880 | 5.51 |
| O=C(NO)c1ccc(Nc2c3ccccc3nc3ccccc23)cc1 | Dose-dependent effect | 0.0407 | 41 | 3000 | 0.85 | 1220 | 1570 | 8 | 0.00034 | 720 | 0.57 |
